Measured values as given in ChEMBL document CHEMBL5143750, “Bisubstrate Inhibitors of Severe Acute Respiratory Syndrome Coronavirus-2 Nsp14 Methyltransferase” (ACS Med Chem Lett, 2022).

What was measured:
[1] = Metabolic stability in CD-1 mouse liver S9 fraction assessed as half life at 1 micromol/L in presence of UDPGA measured upto 24 hrs by LC-MS/MS analysis; assay type: ADME, subcellular; conditions: s9, 24 h, 1 µM, dose 1 µmol/L
[2] = Metabolic stability in human plasma at 1 micromol/L measured upto 24 hrs by LC-MS/MS analysis; assay type: ADME, cell-free; conditions: dose 1 µmol/L
Outline: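 Compound was incubated in human plasma, and percentage remaining was followed over the incubation. Data are mean ± SD.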

[3] = Metabolic stability in CD-1 mouse plasma at 1 micromol/L measured upto 24 hrs by LC-MS/MS analysis; assay type: ADME, cell-free; conditions: dose 1 µmol/L
[4] = Metabolic stability in human liver S9 fraction assessed as half life at 1 micromol/L in presence of NADPH measured upto 24 hrs by LC-MS/MS analysis; assay type: ADME, subcellular; conditions: s9, 24 h, 1 µM, dose 1 µmol/L
A549 [5] = test: Cytotoxicity against human A549 cells overexpressing ACE2 and TMPRSS2 incubated for 48 hrs by MTS assay; assay type: functional
Outline: (§1)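 A549 AT host cells were used for viability read-out. More than 95% viability at 50 μM was classed as nontoxic. CC50 values came from at least duplicate determinations and were averaged.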

[6] = Metabolic stability in CD-1 mouse liver S9 fraction assessed as half life at 1 micromol/L in presence of NADPH measured upto 24 hrs by LC-MS/MS analysis; assay type: ADME, subcellular; conditions: s9, 24 h, 1 µM, dose 1 µmol/L
[7] = Metabolic stability in human liver S9 fraction assessed as half life at 1 micromol/L in presence of UDPGA measured upto 24 hrs by LC-MS/MS analysis; assay type: ADME, subcellular; conditions: s9, 24 h, 1 µM, dose 1 µmol/L
[8] = molecular target: Replicase polyprotein 1ab (Severe acute respiratory syndrome coronavirus 2) (UniProt P0DTD1); test: Stabilization of SARS-CoV-2 NSP14 expressed in Escherichia coli BL21(DE3) assessed as change in melting temperature at 200 uM incubated for 4 mins by SYPRO orange dye based thermal shift assay
A549 [9] = test: Cytotoxicity against human A549 cells overexpressing ACE2 and TMPRSS2 assessed as cell viability at 50 uM incubated for 48 hrs by MTS assay; assay type: functional; conditions: read-out: Activity; outline: as §1

In the case of `Nc1ncnn2c([C@@H]3O[C@H](CNS(=O)(=O)c4ccc5ccccc5c4)[C@@H](O)[C@H]3O)ccc12`, the t1/2 [1] was greater than 0.75 h, the t1/2 at 24 h, 1 µM [2] was greater than 24 h and the t1/2 at 24 h, 1 µM [3] was greater than 24 h. For the same compound, the t1/2 [4] was 14 h, the CC50 (A549 [5]) was greater than 100 µM and the t1/2 [6] was 0.482 h. For the same compound, the t1/2 [7] was greater than 0.75 h and the ΔTm [8] was greater than 8 °C.

`Nc1ncnc2c1ncn2[C@@H]1O[C@H](CNC(=O)c2ccc3ccccc3c2)[C@@H](O)[C@H]1O` gave a viability at 50 µM (A549 [9]) greater than 95%.

Work on `Nc1ncnc2c1ncn2[C@@H]1O[C@H](CNS(=O)(=O)c2ccc3ccccc3c2)[C@@H](O)[C@H]1O` yielded a viability at 50 µM (A549 [9]) greater than 95%, a t1/2 [1] greater than 0.75 h and a t1/2 at 24 h, 1 µM [2] greater than 24 h. It also gave a t1/2 at 24 h, 1 µM [3] greater than 24 h, a t1/2 [4] of 11.2 h and a t1/2 [6] of 4.55 h. It also gave a t1/2 [7] greater than 0.75 h and a ΔTm [8] greater than 8 °C.

In the case of `CC(=O)O[C@@H]1[C@H](OC(C)=O)[C@@H](CNS(=O)(=O)c2ccc3ccccc3c2)O[C@H]1c1ccc2c(N)ncnn12`, the CC50 (A549 [5]) was 63 µM.

For `Nc1ncnc2c1ncn2[C@@H]1O[C@H](CNS(=O)(=O)c2ccc3cccnc3c2)[C@@H](O)[C@H]1O`, the viability at 50 µM (A549 [9]) was greater than 95%.

`CC(=O)Nc1ncnc2c1ncn2[C@@H]1O[C@H](CNS(=O)(=O)c2ccc3ccccc3c2)[C@@H](O)[C@H]1O` showed a CC50 (A549 [5]) greater than 100 µM and a ΔTm [8] greater than 8 °C.

`CCC(CC)COC(=O)[C@H](C)N[P@](=O)(OC[C@H]1O[C@@](C#N)(c2ccc3c(N)ncnn23)[C@H](O)[C@@H]1O)Oc1ccccc1` showed a CC50 (A549 [5]) of 43 µM.

For `CC(=O)O[C@@H]1[C@H](OC(C)=O)[C@@H](CNS(=O)(=O)c2ccc3ccccc3c2)O[C@H]1n1cnc2c(N)ncnc21`, the CC50 (A549 [5]) was greater than 100 µM.

In the case of `CC(C)C(=O)O[C@@H]1[C@H](OC(=O)C(C)C)[C@@H](CNS(=O)(=O)c2ccc3ccccc3c2)O[C@H]1n1cnc2c(N)ncnc21`, the CC50 (A549 [5]) was greater than 100 µM.

Compound `O=c1ccc2ccc(O)cc2o1` [UMBELLIFERONE] has a t1/2 [1] of 0.013 h.

With `Nc1ncnc2c1ncn2[C@@H]1O[C@H](CNCc2ccc3ccccc3c2)[C@@H](O)[C@H]1O` the viability at 50 µM (A549 [9]) was greater than 95%.

In the case of `Nc1ncnc2c1ncn2[C@@H]1O[C@H](CNS(=O)(=O)c2ccc3nc(Cl)ccc3c2)[C@@H](O)[C@H]1O`, the viability at 50 µM (A549 [9]) was greater than 95%.

Compound `Nc1ncnc2c1ncn2[C@@H]1O[C@H](C[C@@H](N)CC[C@H](N)C(=O)O)[C@@H](O)[C@H]1O` [SINEFUNGIN] has a viability at 50 µM (A549 [9]) greater than 95%.

With `CC(=O)Nc1ncnc2c1ncn2[C@@H]1O[C@H](CNS(=O)(=O)c2ccc3ccccc3c2)[C@@H](OC(C)=O)[C@H]1OC(C)=O` the CC50 (A549 [5]) was greater than 100 µM.
